Bioassay records (PubChem BioAssay)
SKKanGAS inh: SKKanGAS growth inhibition; S. pyogenes SKKanGAS, kanamycin growth, BacTiter-Glo, 6 h; inhibition, % at 7.5 µM; 300,000 compounds, 1.3% hits;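 active = mean replicate score, as percent of positive control median, at least 50; inconclusive = mean below 50 but one replicate at or above 50; inactive = mean and every replicate below 50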;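 note: strain carries kanamycin resistance gene driven by streptokinase promoter and grows in 40 µg/ml kanamycin; loss of luminescence reflects streptokinase promoter inhibition or plain growth inhibition; 0% = median of DMSO wells and 100% = positive control at its reference dose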
Mdm2 MdmX PPI: disrupts the human Mdm2-MdmX interaction. SaOS-2 split-luciferase Mdm2/MdmX complementation, luminescence. O15151+Q00987. inhibition, % at 8 µM. 330,000 compounds, 3% hits;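 active = inhibition of at least 50% at 8 µM in the primary screen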
Target sequence (O15151 whole entry, looked up): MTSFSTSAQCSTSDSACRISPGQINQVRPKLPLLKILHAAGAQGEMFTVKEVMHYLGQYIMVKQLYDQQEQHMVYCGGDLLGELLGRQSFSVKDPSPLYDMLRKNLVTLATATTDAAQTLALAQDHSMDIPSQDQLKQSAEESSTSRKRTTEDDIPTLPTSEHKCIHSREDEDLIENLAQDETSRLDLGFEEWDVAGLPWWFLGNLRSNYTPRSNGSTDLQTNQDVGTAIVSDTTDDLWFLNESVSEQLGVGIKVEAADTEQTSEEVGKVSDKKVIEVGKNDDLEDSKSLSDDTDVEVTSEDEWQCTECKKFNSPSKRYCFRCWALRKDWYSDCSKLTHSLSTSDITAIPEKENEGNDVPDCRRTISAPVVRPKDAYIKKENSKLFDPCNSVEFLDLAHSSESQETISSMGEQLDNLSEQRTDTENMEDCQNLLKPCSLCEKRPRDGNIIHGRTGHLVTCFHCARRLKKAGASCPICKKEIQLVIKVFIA
Target sequence (Q00987 whole entry, looked up): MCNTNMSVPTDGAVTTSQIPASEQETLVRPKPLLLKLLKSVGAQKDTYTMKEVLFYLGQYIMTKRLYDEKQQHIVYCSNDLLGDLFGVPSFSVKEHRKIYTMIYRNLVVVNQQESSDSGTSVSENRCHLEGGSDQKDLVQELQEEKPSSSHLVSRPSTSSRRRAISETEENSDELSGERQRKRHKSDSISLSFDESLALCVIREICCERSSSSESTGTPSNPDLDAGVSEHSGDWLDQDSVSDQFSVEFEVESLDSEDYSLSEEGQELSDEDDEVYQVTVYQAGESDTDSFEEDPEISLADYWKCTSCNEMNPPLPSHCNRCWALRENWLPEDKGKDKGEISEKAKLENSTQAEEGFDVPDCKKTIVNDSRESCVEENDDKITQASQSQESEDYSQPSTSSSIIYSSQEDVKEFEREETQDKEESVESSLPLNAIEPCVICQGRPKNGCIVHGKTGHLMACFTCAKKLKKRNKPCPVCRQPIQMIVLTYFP
CSC inhib: cancer stem cell inhibition. 300,000 compounds, 1.1% hits. inhibition, % at 7.5 µM. cancer stem cell-like cells viability, luminescence; in the data active = inhibition above about 75%; inconclusive = no clear call, values can overlap the other calls; tested in HMLE shEcad cells
aSyn 5UTR inh: MLPCN primary screen, SNCA 5' untranslated region. alpha-synuclein 5'UTR reporter, inhibitor activity. inhibition, % (tested at 7.5 µM). 300,000 compounds, 0.82% hits; in the data active = inhibition above about 60%; inconclusive = no clear call, values can overlap the other calls;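 note: H4 neuroglioblastoma cells stably carrying SNCA 5'UTR luciferase fusion; 0% = DMSO wells and 100% = positive control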
T cruzi repl: T. cruzi replication inhibition; T. cruzi beta-gal in NIH3T3, luminescence, 90 h; inhibition, % (no concentration beside the values); 300,000 compounds, 1.4% hits; AID 1885;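 active = mean inhibition across valid replicates above about 55%, limit read from the data; inconclusive = mean below that limit but half or more replicates reach it; inactive = mean below it, under half of replicates reach it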;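 note: signal also drops with host cell toxicity which is not excluded here; 0% = plate median of DMSO wells and 100% = zero luminescence signal; higher percent means less beta-gal luminescence so fewer parasites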
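System: Mouse NIH/3T3 fibroblasts infected with β-gal-expressing T. cruzi Tulahuen C4 | Quantity: NIH/3T3 cells, 5,000 per well | Reagent: 5000 reporter trypomastigotes per well | Dosing: Compound pinned at 50 nL/well, DMSO | Schedule: 3 h host attachment, then at least 90 h co-culture | Detection: GalScreen luminescence, 60 min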
Mdm2-MdmX conf: human Mdm2/MdmX binding inhibition, confirmed; shares compounds with Mdm2 MdmX PPI; luminescent assay; inhibition, % at 8 µM; 10,000 compounds, 55% hits; in the data active = inhibition above about 40%
FLuc counter: full-length luciferase inhibition in Mdm2/MdmX counter-screen. shares compounds with Mdm2 MdmX PPI. SaOS-2 full-length luciferase counterscreen, luminescence. inhibition, % at 8 µM. 6,200 compounds, 77% hits. AID 504607;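 active = mean inhibition at 8 µM reaching about 37%, which flags the compound as non-specific, limit read from the data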;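 note: p53-null SaOS-2 cells with luciferase driven by a doxycycline-inducible promoter; compound on cells about two nights before reading with doxycycline added after day one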
Numbers without * were called inactive; ? = inconclusive; nt = no result shown. The list is not random: actives were taken first. Their share in the collection is about 5.4%.

SMILES | SKKanGAS inh | Mdm2 MdmX PPI | CSC inhib | aSyn 5UTR inh | T cruzi repl | Mdm2-MdmX conf | FLuc counter
COc1cc2nc(N3CCN(C(=O)C4COc5ccccc5O4)CC3)nc(N)c2cc1OC (stereo not given) | 4 | 46 | -13 | 12 | 14 | nt | nt
COc1ccc(C2=NN(C(=O)/C=C/c3ccccc3)C(c3ccccc3)C2)c(OC(C)=O)c1 (stereo not given) | 38 | 58* | 47 | 9 | 11 | 15 | nt
Cc1ccc(-c2oc3ccccc3c(=O)c2O)cc1 | 42 | 84* | 28 | -59 | -5 | 51* | 25
CCN(CC)CCNC(=O)c1ccc(NC(=O)C2CCN(c3ncnc4sc(C)c(C)c34)CC2)cc1 | 3 | 91* | 11 | -34 | 3 | 61* | 22
Cn1c(N2CCCCC2)nc2c1c(=O)[nH]c(=O)n2C | -4 | -5 | -14 | -3 | -10 | nt | nt
CCC(C)(C)C1CCc2[nH]nc(C(=O)NCc3ccc(Cl)cc3)c2C1 (stereo not given) | nt | 18 | -10 | nt | nt | nt | nt
S=C1SCN(Cc2ccccc2)CN1Cc1ccccc1 | 5 | 26 | nt | -17 | 1 | nt | nt
COc1ccccc1/C=C/C1(C(=O)NC2CCCC2)CC(=O)N1c1ccccc1 (stereo not given) | 11 | 65* | 51 | -138 | 14 | 64* | 79*
Cc1ccc2nc(-c3ccccn3)c(Nc3ccccc3C)n2c1 | 92* | 86* | ? | 38 | 62* | 75* | 36
C=CCn1c(SCC(=O)c2[nH]c(C)c(C(=O)OCC)c2C)nc2scc(-c3ccccc3)c2c1=O | 13 | 95* | 6 | ? | 25 | 60* | 46*
COc1ccc(N(C)C(=O)c2ccc(NC(=O)CCS(=O)(=O)c3cccs3)cc2)cc1 | 1 | 21 | 7 | 3 | -1 | nt | nt
Cc1[nH]c(C)c(C(=O)/C=C/c2ccc([N+](=O)[O-])cc2)c1C | 6 | 40 | 0 | -232 | 16 | nt | nt
O=C(COC(=O)c1cnccn1)Nc1cc(S(=O)(=O)N2CCOCC2)ccc1Cl | nt | 18 | nt | nt | nt | nt | nt
C/C(=N\NC(=O)c1cc(Br)ccc1O)c1ccccn1 | 97* | 57* | 96* | 49 | -9 | 39 | 50*
CCN(C(=O)COC(=O)CNC(=O)c1ccccc1C)C1=CCCCC1 | nt | -20 | nt | nt | nt | nt | nt
Cc1cc(NC(=O)CSc2nc3ccccc3c(=O)n2C(C)c2ccccc2)no1 (stereo not given) | -2 | 72* | 2 | 46 | 16 | 26 | nt
COc1ccc(-c2nsc3c(N4CCCCC4)ncnc23)cc1 | 11 | 66* | 58 | 85* | 12 | 70* | 55*
O=C(Oc1c(CN2CCOCC2)cc(Cl)c2cccnc12)c1cccs1 | -1 | 65* | 49 | 108* | 30 | 43* | 43*
O=C(O)COc1ccc(Br)cc1/C=N\Nc1ccccn1 | 2 | 5 | 1 | 11 | -13 | nt | nt
S=C1Cc2ccccc2N1 | ? | nt | nt | 35 | 60* | nt | nt
Cc1ccc(C(=O)Nc2ncc(C)s2)s1 | 0 | -24 | 25 | 20 | -27 | nt | nt
Cc1ccc(Cl)cc1NC(=O)c1cc2ccccc2cc1O | 97* | 93* | 28 | 54 | 16 | 97* | 52*
O=C1OC(c2ccc(F)cc2)=C/C1=C\c1ccc([N+](=O)[O-])o1 | 68* | 74* | 50 | 20 | 66* | 26 | nt
O=C(Nc1nc(-c2nc3ccccc3s2)cs1)c1ccco1 | -3 | 73* | -5 | -161 | -12 | -15 | nt
Cc1nc(SCC(=O)Nc2ccccc2C(F)(F)F)c2c(=O)n(C)c(=O)n(C)c2n1 | nt | 95* | 13 | nt | nt | 2 | nt
SMILES | SKKanGAS inh | Mdm2 MdmX PPI | CSC inhib | aSyn 5UTR inh | T cruzi repl | Mdm2-MdmX conf | FLuc counter
Cc1ccc(/C=[N+](/C)[O-])cc1 | 7 | -6 | -6 | -23 | -8 | nt | nt
C#CCOCCOCCOCCNc1nc(N2CCN(C(=O)[C@H](CCC(=O)O)n3cc(C(N)CO)nn3)CC2)nc(N2CCN(C(=O)[C@H](CCC(=O)O)n3cc(C(N)CC(C)C)nn3)CC2)n1 (stereo not given in full) | 0 | 4 | nt | 6 | -8 | nt | nt
Cc1ccc(NC(=O)C2CCN(S(=O)(=O)c3ccc4c(c3)CCCC(=O)N4)CC2)cc1N(C)C | -1 | 20 | -12 | 13 | 15 | nt | nt
COc1cc(-c2c(-c3cc(OC)c(OC)c(OC)c3)noc2C)ccc1F | -4 | 84* | 58 | 46 | 26 | 88* | 107*
Cc1coc2c1C(=O)C(=O)c1c-2ccc2c(C)cccc12 | 73* | 65* | 15 | -64 | -21 | 14 | nt
CNNC(=S)NC1CC2CC1C1C=CCC21 (stereo not given) | -17 | 28 | -3 | 2 | 7 | nt | nt
Cc1ccc(Cl)cc1N1CCN(C(=O)c2cn(C)c(=O)c3c2c2ccccc2n3C)CC1 | 82* | 69* | 88* | 45 | 52 | 63* | 42*
COc1ccc(Nc2c3c(nc4c(-c5ccccc5)c(C)nn24)CCC3)cc1 | 33 | 52* | nt | 30 | 39 | 22 | nt
Cc1ccc(NC(=O)C2CCN(S(=O)(=O)c3ccc4c(c3)NC(=O)C(C)S4)CC2)cc1Cl (stereo not given) | 28 | 61* | 32 | 28 | 19 | 9 | nt
Cc1nc2ccccc2c2oc(C(=O)N3CCN(c4ccc([N+](=O)[O-])cc4)CC3)cc12 | 4 | 86* | -22 | 11 | 3 | 17 | nt
O=c1c(-c2ccccc2)c1-c1ccccc1 | 1 | 54* | nt | -53 | -9 | 12 | nt
COc1ccc(CNC(=O)C2CC(c3ccc(OC)cc3)=NO2)cc1 (stereo not given) | -6 | 47 | 6 | -18 | -2 | nt | nt
Nn1c(SCC(=O)Nc2ccc(N3CCOCC3)cc2)nnc1-c1ccccc1F | nt | -2 | -8 | nt | nt | nt | nt
COc1ccc2nc3cc(Cl)ccc3c(Nc3cc(CN4CCCC4)c(O)c(CN4CCCC4)c3)c2n1 | 5 | 99* | 32 | 104* | 59* | 53* | 77*
CC(C)N1C(=O)C(Cc2nc3ccccc3c(=O)n2-c2ccccc2)c2ccccc21 (stereo not given) | 16 | -5 | 12 | 11 | 47 | nt | nt
Cc1cc(Oc2nc3c(C)cccn3c(=O)c2/C=C(\C#N)S(=O)(=O)c2ccccc2)ccc1Cl | -9 | 52* | -7 | 9 | -17 | 7 | nt
CCCCn1c(=O)[nH]c(=O)c2c(C(=O)OCC)cc(-c3ccc(OC(F)F)cc3)nc21 | 24 | 57* | nt | 22 | 16 | 32 | nt
O=C1c2ccccc2NC(c2ccc(-c3ccc(F)cc3)o2)N1O (stereo not given) | nt | 32 | 17 | nt | nt | nt | nt
COc1ccc(OCC(=O)Nc2cc(OC)ccc2N2CCCCC2)cc1 | 6 | 28 | nt | 13 | 25 | nt | nt
